Bioassay records: PubChem BioAssay, Johns Hopkins Ion Channel Center
TRPC4 act – activators of mouse TRPC4 channel; AID 2237; 0.49% of 310,000 active; HEK293 TRPC4beta/mu-opioid, Fluo4 calcium fluorescence; stronger effect = higher value; B-score at 10 µM;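 active means B-score above 5 SD of library B-scores, and initial fluorescence ratio not above library mean plus 5 SD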;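 further: positive B-score marks a calcium rise read as TRPC4 activation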
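Technique: kinetic Fluo4 calcium fluorescence; Test system: TRPC4beta and mu-opioid receptor HEK293 stable cells; Measure: B-scored integrated calcium fluorescence ratio; Benchmarks: low control buffer alone, high control maximal DAMGO; Schedule: 45 min room-temperature Fluo4 loading, 110 s read.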
TRPC4 potent – TRPC4 (mouse) allosteric potentiation. B-score at 10 µM. 0.42% of 310,000 active. HEK293 TRPC4beta/mu-opioid, DAMGO EC20, Fluo-4 Ca2+ flux; stronger effect = higher value. Q9QUQ5;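 active means B-score of calcium response area above 5 SD of library B-scores, with initial fluorescence ratio within 5 SD of library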
TRPC4 inh – blocks the mouse TRPC4 cation channel | Q9QUQ5 | HEK293 TRPC4beta/mu-opioid, DAMGO-evoked Fluo4 calcium flux; stronger effect = lower value | B-score at 10 µM | 0.39% of 300,000 active | AID 2247;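 active means B-score over 3 SD under the library average, no early fluorescence shift, positive overall ratio signal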
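System: stable TRPC4beta/mu-opioid receptor HEK293 cells; Dosing: single-point compound dosing; Measured by: Fluo4 Ca2+ flux fluorescence; Read-out basis: per-well B score of integrated baseline-normalized Fluo4 ratio.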
TRPC6 act – activates the mouse TRPC6 cation channel; 0.13% of 310,000 active; AID 2550; HEK293-TRPC6 membrane potential dye fluorescence; stronger effect = higher value; Q61143; B-score at 10 µM;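 active means B-score of the integrated fluorescence ratio above library mean plus 3 SD, and starting fluorescence ratio within library mean plus 5 SD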;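 further: higher score means more depolarization so channel activation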
TRPC6 inh – inhibitors of mouse TRPC6 channel; HEK293-TRPC6, membrane potential dye, ACh-evoked depolarization; stronger effect = lower value; B-score at 10 µM; 1.1% of 310,000 active; AID 2553;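 active means B-score under library mean minus 3 SD, initial fluorescence not abnormally high, positive integrated signal ratio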;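 further: B-score derived from integrated fluorescence ratio over the kinetic read; more negative B-score means stronger inhibition of depolarization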
Numbers stand for hits; n = inactive. Only some compounds are listed: those with a hit (about 2.3% of all), similar ones and a draw of the others.

SMILES | TRPC4 act | TRPC4 potent | TRPC4 inh | TRPC6 act | TRPC6 inh
O=C(NCc1ccccc1)C(c1c(F)cccc1Cl)N(C(=O)c1csnn1)C1CC1 (stereo not given) | n | n | n | n | n
Cc1ccc(NC(=O)NCc2ccccn2)c(C)c1 | n | n | n | n | n
Cc1csc2c(N3CCN(C(=O)Nc4ccc(Cl)c(Cl)c4)CC3)ncnc12 | 91 | n | n | n | n
CN(C)CCCN(C(=O)c1ccc(S(=O)(=O)N(C)Cc2ccccc2)cc1)c1nc2cc3c(cc2s1)OCO3 | 48 | n | n | n | n
CCOc1ccc(S(=O)(=O)N2CCCCC2)c(C)c1C | n | 14 | n | n | n
NC(=S)NN=C1c2cc(OCCN3CCOCC3)ccc2-c2ccc(OCCN3CCOCC3)cc21 | n | n | n | n | n
CCN1CCN(C(=O)c2cc(COc3ccc(C(C)=O)cc3OC)on2)CC1 | n | n | n | n | n
O=[N+]([O-])c1ccc(S(=O)(=O)NCCCc2ccccc2)cc1 | n | 57 | n | n | n
CC(C)(C)c1ccc(C(=O)N2CCC(=O)N(C(COCc3ccccc3)Cc3ccccc3)CC2)cc1 (stereo not given) | 50 | n | n | n | n
CC(C)Cc1ccc(C(C)C(N)=NCCc2ccccc2)cc1 (stereo not given) | n | 10 | n | n | n
COc1ccc(-c2cc(C(=O)N3CC(C)CC(C)C3)c3ccccc3n2)cc1 (stereo not given) | n | 18 | n | n | n
Oc1c(Cl)cc(Cl)cc1Sc1cc(Cl)cc(Cl)c1O | 86 | n | n | n | -8.4
CCn1c(SCC(=O)NCC(=O)Nc2ccc(F)cc2)nnc1-c1ccncc1 | n | n | n | n | n
O=C(NNC(=S)NC(=O)c1ccco1)c1ccc(F)cc1 | 67 | n | n | n | n
O=C(NCc1ccccc1)C12CN(Cc3ccccc3)CC1C(c1cccc([N+](=O)[O-])c1)=NO2 (stereo not given) | n | n | n | n | n
O=C(NNC(=O)c1ccc([N+](=O)[O-])cc1C(=O)O)c1ccncc1 | n | n | n | n | n
CC1CCCCN1Cc1c(O)ccc2c(=O)c(-c3nc4ccccc4s3)c(N)oc12 (stereo not given) | n | n | n | n | n
COc1ccccc1C1CCN(C(=O)c2cccc([N+](=O)[O-])c2)CC1 | n | n | n | n | n
COc1ccc(Nc2nc(-c3ccccc3)nc3ccccc23)c(OC)c1 | n | n | n | n | n
CC(C)(CO)NC(=O)c1ccc2c(c1)C(=O)c1ccccc1-2 | n | 11 | n | n | n
CN(C(=O)COC(=O)c1sc2ccccc2c1Cl)C1CCCCC1 | n | 29 | n | n | n
Nc1ccccc1SCC(=O)Nc1ccc2c(c1)OCO2 | n | n | n | n | n
CCN1CCCC1CNCc1cccc(OC)c1OCc1ccc(F)cc1 (stereo not given) | 58 | n | n | n | n
C/C(=N\OC(=O)c1c(-c2ccccc2Cl)noc1C)c1nccs1 | n | n | n | n | n
CCN1CCCC1CNC(=O)c1cc2c(OC)cccc2[nH]1 (stereo not given) | 154 | n | n | n | n
SMILES | TRPC4 act | TRPC4 potent | TRPC4 inh | TRPC6 act | TRPC6 inh
CCc1sc(C(C2C(=O)CC(C)(C)CC2=O)C2C(=O)CC(C)(C)CC2=O)cc1[N+](=O)[O-] | 95 | n | n | n | n
NC(=O)c1nsc(C(=O)N(c2ccc(F)cc2)C(C(=O)NCC2CCCO2)c2ccc3ncccc3c2)c1N (stereo not given) | n | n | n | n | n
CC1(C)CC(=O)c2cc(C(=O)NCc3ccco3)c(=O)n(-c3ccc(Cl)cc3)c2C1 | 121 | n | n | n | n
Fc1ccc(-c2cc(C(F)(F)C(F)F)[nH]n2)cc1 | 71 | n | n | n | n
Cc1ccc(-c2csc(N(CCCN3CCOCC3)C(=O)c3ccco3)n2)cc1 | n | n | n | n | n
COc1cc(S(=O)(=O)N2CCN(Cc3ccccc3)CC2)ccc1Br | n | 10 | n | n | n
Cc1ccccc1-c1nn(-c2ccc(F)cc2F)cc1CNCC(C)O (stereo not given) | n | n | n | n | n
CCc1ccc(-c2cc(C)no2)cc1S(=O)(=O)N1CCN(C(=O)c2ccco2)CC1 | n | n | n | n | n
CCc1cc2c(CN3CCN(C)CC3)cc(=O)oc2cc1O | 51 | n | n | n | n
CS(=O)(=O)N(CC(=O)N1CCOCC1)c1cc(Cl)ccc1Cl | n | n | n | n | n
COc1cc(S(=O)(=O)N2CCC(N3CCCCC3)CC2)ccc1-n1cnnn1 | n | 17 | n | n | n
O=C(O)C1C2CCC(O2)C1C(=O)Nc1ccc(O)cc1 (stereo not given) | n | n | n | n | n
CCOc1cccc(CN2CCCC(C(=O)c3cccc(C(F)(F)F)c3)C2)c1O (stereo not given) | n | n | -6 | n | n
CN(CCc1nc2ccc(Cl)cc2[nH]1)Cc1nc(CC2CC2)no1 | 105 | n | n | n | n
NC(=O)C[n+]1cccc(CNC(=O)c2ccc(OC(F)F)cc2)c1 | n | n | n | n | n
CCOC(=O)C1(CC2CCCCO2)CCN(Cc2cc(F)ccc2-n2cccn2)CC1 (stereo not given) | 91 | n | n | n | n
O=C(OC(C(=O)NCC1CCCO1)c1ccc(F)cc1)c1cccs1 (stereo not given) | 47 | n | n | n | n
CCN(CC)CCCn1c2c(c(SCC(=O)Nc3nc4ccccc4s3)nc1=O)CCC2 | n | n | n | n | n
O=C(NCC(O)c1ccccc1)c1cccs1 (stereo not given) | n | n | n | n | n
Cc1cccc2cc(CN(CCCN(C)C)C(=S)NCCc3ccccc3)c(=O)[nH]c12 | n | n | -6 | n | n
CCN1CCN(S(=O)(=O)c2ccc(Cl)c(C(=O)N(C)Cc3ccc(Cl)cc3Cl)c2)CC1 | n | n | n | n | n
COc1ccccc1CC(=O)NNS(=O)(=O)c1ccc([N+](=O)[O-])cc1 | n | n | n | n | n
COc1ccccc1N1CCN(C(=O)C(=O)c2c[nH]c3ccccc23)CC1 | n | n | n | n | n
CCCCCCc1cc2cc(-c3nnc(-c4ccccc4O)o3)c(=O)oc2cc1O | n | 25 | n | n | n
CCn1c(N2CCN(C(=S)NCCc3ccccc3)CC2)nc2ccccc21 | 87 | n | n | n | n
CCOc1ccc([N+](=O)[O-])cc1CNC1CCCCCCC1 | n | n | n | n | -5.9
CC(=O)NCCOc1cccc2ccccc12 | n | n | n | n | n
Cc1cc(C)c(C)c(OCCN2CCOCC2)c1 | n | 10 | n | n | n
